In paper PMC7191207 (Heliyon, 2020):
Like-named read-outs stand apart in the source and are kept apart here.

What was measured:
renal cancer patients = renal cancer patients in clinical trials, up; cited from earlier work
albumin = conditions: mainly bound to albumin; cited from earlier work
[1] = Stability tests of QC samples in pooled human plasma; format: physicochemical; conditions: for degradation of QC samples: QC low, medium and high
How it was run: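 QC samples (12, 120, 900 ng/mL) spiked into pooled human plasma in triplicate, then held at bench top, in the autosampler, or 1 month at -80 °C. Extraction: diethyl ether liquid-liquid, dried under nitrogen at 37 °C, reconstituted in mobile phase. Analysis: C18 LC-MS/MS with positive ESI MRM (438.3/357.2) against a 1/x2-weighted calibration (5–1000 ng/mL). Accuracy = measured/nominal × 100%.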

[2] = Calculated hepatic extraction ratio; conditions: low (<0.3)
[3] = format: in vivo, human; conditions: oral 800 mg daily
How it was run: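 Plasma from patients on oral 800 mg daily for at least one week, excluding combined TKI therapy; blood centrifuged at 3000 rpm, plasma stored at -20 °C. Free fraction by rapid equilibrium dialysis (8000 Da cut-off) against PBS at 37 °C, 250 rpm, 6 h, in technical duplicates. Quantified by C18 HPLC with positive-ESI MRM, erlotinib internal standard, calibration 5–1000 ng/mL.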

Question: With `Cc1ccc(Nc2nccc(N(C)c3ccc4c(C)n(C)nc4c3)n2)cc1S(N)(=O)=O` [pazopanib, Pazopanib] as the compound, how does the “proportion of patients with increases in serum transaminases and bilirubin” value (renal cancer patients) read?
Answer: Its value is 40–50%.

Question: What about the plasma protein binding (albumin) of the same compound?
Answer: The plasma protein binding was > 99.9%.

Question: What about the “degradation of QC samples” value ([1]; 1 month of storage at -80 °C) of the same compound?
Answer: The value was “No significant degradation”.

Question: And the “Stability, Accuracy (%) from nominal concentration” value (“Stability, Accuracy (%)” below) ([1]; Autosampler: extracted samples stored for 14 h at room temperature, 12 ppb)?
Answer: Its value is 96.45%.

Question: And the “Stability, Accuracy (%)” value ([1]; Autosampler: extracted samples stored for 14 h at room temperature, 120 ppb)?
Answer: The value was 96.56%.

Question: What about the “Stability, Accuracy (%)” value ([1]; Autosampler: extracted samples stored for 14 h at room temperature, 900 ppb) of the same compound?
Answer: Its value is 96.02%.

Question: What about the “Stability, Accuracy (%)” value ([1]; Bench Top: plasma samples stored at room temperature for 8h, 12 ppb) of the same compound?
Answer: The value was 113.11%.

Question: What about the “Stability, Accuracy (%)” value ([1]; Bench Top: plasma samples stored at room temperature for 8h, 120 ppb) of the same compound?
Answer: Its value is 93.21%.

Question: What about the “Stability, Accuracy (%)” value ([1]; Bench Top: plasma samples stored at room temperature for 8h, 900 ppb) of the same compound?
Answer: The value was 97.02%.

Question: And the “Stability, Accuracy (%)” value ([1]; Freeze Thaw: three freeze thaw cycles, 12 ppb)?
Answer: The value was 93.79%.

Question: And the “Stability, Accuracy (%)” value ([1]; Freeze Thaw: three freeze thaw cycles, 120 ppb)?
Answer: The value was 93.50%.

Question: What about the “Stability, Accuracy (%)” value ([1]; Freeze Thaw: three freeze thaw cycles, 900 ppb) of the same compound?
Answer: The value was 100.49%.

Question: What about the “Stability, Accuracy (%)” value ([1]; Long Term: stored at -80 °C for 1 month, 12 ppb) of the same compound?
Answer: Its value is 100.58%.

Question: And the “Stability, Accuracy (%)” value ([1]; Long Term: stored at -80 °C for 1 month, 120 ppb)?
Answer: The value was 113.89%.

Question: What about the “Stability, Accuracy (%)” value ([1]; Long Term: stored at -80 °C for 1 month, 900 ppb) of the same compound?
Answer: Its value is 114.23%.

Question: And the “degradation of QC samples” value ([1]; auto sampler conditions)?
Answer: The value was “No significant degradation”.

Question: What about the “degradation of QC samples” value ([1]; bench top conditions) of the same compound?
Answer: The value was “No significant degradation”.

Question: What about the “degradation of QC samples” value ([1]; three freeze-thaw cycles) of the same compound?
Answer: Its value is “did not result in significant degradation”.

Question: What about the “calculated hepatic extraction ratio” value [2] of the same compound?
Answer: Its value is 0.00346.

Question: And the free drug concentration ([3]; 17 patients' plasma samples, mean ± standard deviation)?
Answer: Its free drug concentration is 5.84 ± 3.02 ng/mL.

Question: What about the “Plasma free drug concentration (Median ± Interquartile range)” value (“Plasma free drug concentration” for short) ([3]; patients with low albumin level (<40 g/L) (n = 7)) of the same compound?
Answer: Its value is 6.49 ± 3.65 ng/mL.

Question: What about the “Plasma free drug concentration” value ([3]; patients with normal albumin level (n = 8)) of the same compound?
Answer: Its value is 4.88 ± 2.71 ng/mL.

Question: And the “Plasma free drug concentration” value ([3]; patients with very low albumin level (<30 g/L) (n = 2))?
Answer: Its value is 3.44 ± 1.32 ng/mL.
